In ChEMBL document CHEMBL5058577, “EUbOPEN Chemogenomics Library 2 (Multiplex)” (2022):

System: Fibroblast
Test: Multiplex assay against human fibroblast
Format: toxicity, cell-based
In short: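 On a CQ1 microscope at 37°C and 5% CO2, live cells were imaged after compound addition. They had been stained at seeding with Hoechst33342, BioTracker Green Microtubule Cytoskeleton Dye, MitoTracker Red and Annexin V Alexa Fluor 680. CellPathfinder machine-learning gating assigned cells to Hoechst high-intensity objects or normal cells, normal cells to healthy, pyknosed or fragmented nuclei, and pyknosed cells to mitotic or apoptotic. Tubulin, mitochondrial-mass and membrane-permeability phenotypes are per cents of healthy-nucleus cells.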

[1] = 12 h, 1 µM, compound concentration 1 uM, replicate 1
[2] = 12 h, 1 µM, compound concentration 1 uM, replicate 2
[3] = 12 h, 10 µM, compound concentration 10 uM, replicate 1
[4] = 12 h, 10 µM, compound concentration 10 uM, replicate 2
[5] = 24 h, 1 µM, compound concentration 1 uM, replicate 1
[6] = 24 h, 1 µM, compound concentration 1 uM, replicate 2
[7] = 24 h, 10 µM, compound concentration 10 uM, replicate 1
[8] = 24 h, 10 µM, compound concentration 10 uM, replicate 2
[9] = 48 h, 1 µM, compound concentration 1 uM, replicate 1
[10] = 48 h, 1 µM, compound concentration 1 uM, replicate 2
[11] = 48 h, 10 µM, compound concentration 10 uM, replicate 1
[12] = 48 h, 10 µM, compound concentration 10 uM, replicate 2

COc1cccc2c1c(NS(=O)(=O)c1ccc(Cl)s1)nn2Cc1cccc(CNC(=O)C(C)(C)O)c1
Population Apoptotic (%) [1]: 43%
Population Fragmented Nuclei (%) [1]: 16%
Population Healthy Nuclei (%) [1]: 66%
Population Hoechst High Intensity Objects (%) [1]: 0%
Population Membrane Permeable-Phenotype (%) [1]: 1%
Population Mitochondria Different-Phenotype (%) [1]: 2%
Population Mitotic Cells (%) [1]: 56%
Population Normal (%) [1]: 99%
Population Pyknosed Nuclei (%) [1]: 17%
Population Tubulin-Different-Phenotype (%) [1]: 27%
Total Cell Count [1]: 134
Population Apoptotic (%) [2]: 33%
Population Fragmented Nuclei (%) [2]: 26%
Population Healthy Nuclei (%) [2]: 54%
Population Membrane Permeable-Phenotype (%) [2]: 4%
Population Mitochondria Different-Phenotype (%) [2]: 1%
Population Mitotic Cells (%) [2]: 66%
Population Normal (%) [2]: 100%
Population Pyknosed Nuclei (%) [2]: 18%
Population Tubulin-Different-Phenotype (%) [2]: 18%
Total Cell Count [2]: 112
Population Apoptotic (%) [3]: 42%
Population Fragmented Nuclei (%) [3]: 13%
Population Healthy Nuclei (%) [3]: 72%
Population Hoechst High Intensity Objects (%) [3]: 2%
Population Membrane Permeable-Phenotype (%) [3]: 1%
Population Mitochondria Different-Phenotype (%) [3]: 11%
Population Mitotic Cells (%) [3]: 57%
Population Normal (%) [3]: 97%
Population Pyknosed Nuclei (%) [3]: 13%
Population Tubulin-Different-Phenotype (%) [3]: 37%
Total Cell Count [3]: 211
Population Apoptotic (%) [4]: 41%
Population Fragmented Nuclei (%) [4]: 24%
Population Healthy Nuclei (%) [4]: 55%
Population Hoechst High Intensity Objects (%) [4]: 7%
Population Membrane Permeable-Phenotype (%) [4]: 7%
Population Mitochondria Different-Phenotype (%) [4]: 4%
Population Mitotic Cells (%) [4]: 58%
Population Normal (%) [4]: 92%
Population Pyknosed Nuclei (%) [4]: 19%
Population Tubulin-Different-Phenotype (%) [4]: 55%
Total Cell Count [4]: 174
Population Apoptotic (%) [5]: 55%
Population Fragmented Nuclei (%) [5]: 19%
Population Healthy Nuclei (%) [5]: 68%
Population Hoechst High Intensity Objects (%) [5]: 2%
Population Membrane Permeable-Phenotype (%) [5]: 2%
Population Mitochondria Different-Phenotype (%) [5]: 3%
Population Mitotic Cells (%) [5]: 44%
Population Normal (%) [5]: 97%
Population Pyknosed Nuclei (%) [5]: 12%
Population Tubulin-Different-Phenotype (%) [5]: 28%
Total Cell Count [5]: 144
Population Apoptotic (%) [6]: 50%
Population Fragmented Nuclei (%) [6]: 28%
Population Healthy Nuclei (%) [6]: 49%
Population Hoechst High Intensity Objects (%) [6]: 1%
Population Membrane Permeable-Phenotype (%) [6]: 7%
Population Mitochondria Different-Phenotype (%) [6]: 5%
Population Mitotic Cells (%) [6]: 50%
Population Normal (%) [6]: 98%
Population Pyknosed Nuclei (%) [6]: 22%
Population Tubulin-Different-Phenotype (%) [6]: 35%
Total Cell Count [6]: 110
Population Apoptotic (%) [7]: 48%
Population Fragmented Nuclei (%) [7]: 11%
Population Healthy Nuclei (%) [7]: 74%
Population Hoechst High Intensity Objects (%) [7]: 2%
Population Membrane Permeable-Phenotype (%) [7]: 1%
Population Mitochondria Different-Phenotype (%) [7]: 7%
Population Mitotic Cells (%) [7]: 52%
Population Normal (%) [7]: 97%
Population Pyknosed Nuclei (%) [7]: 13%
Population Tubulin-Different-Phenotype (%) [7]: 30%
Total Cell Count [7]: 190
Population Apoptotic (%) [8]: 50%
Population Fragmented Nuclei (%) [8]: 22%
Population Healthy Nuclei (%) [8]: 55%
Population Hoechst High Intensity Objects (%) [8]: 8%
Population Membrane Permeable-Phenotype (%) [8]: 6%
Population Mitochondria Different-Phenotype (%) [8]: 2%
Population Mitotic Cells (%) [8]: 50%
Population Normal (%) [8]: 92%
Population Pyknosed Nuclei (%) [8]: 22%
Population Tubulin-Different-Phenotype (%) [8]: 48%
Total Cell Count [8]: 175
Population Apoptotic (%) [9]: 62%
Population Fragmented Nuclei (%) [9]: 21%
Population Healthy Nuclei (%) [9]: 66%
Population Hoechst High Intensity Objects (%) [9]: 5%
Population Membrane Permeable-Phenotype (%) [9]: 1%
Population Mitochondria Different-Phenotype (%) [9]: 5%
Population Mitotic Cells (%) [9]: 37%
Population Normal (%) [9]: 94%
Population Pyknosed Nuclei (%) [9]: 12%
Population Tubulin-Different-Phenotype (%) [9]: 30%
Total Cell Count [9]: 135
Population Apoptotic (%) [10]: 75%
Population Fragmented Nuclei (%) [10]: 26%
Population Healthy Nuclei (%) [10]: 60%
Population Hoechst High Intensity Objects (%) [10]: 2%
Population Membrane Permeable-Phenotype (%) [10]: 8%
Population Mitochondria Different-Phenotype (%) [10]: 3%
Population Mitotic Cells (%) [10]: 25%
Population Normal (%) [10]: 97%
Population Tubulin-Different-Phenotype (%) [10]: 55%
Total Cell Count [10]: 99
Population Apoptotic (%) [11]: 63%
Population Fragmented Nuclei (%) [11]: 13%
Population Healthy Nuclei (%) [11]: 73%
Population Hoechst High Intensity Objects (%) [11]: 5%
Population Membrane Permeable-Phenotype (%) [11]: 3%
Population Mitochondria Different-Phenotype (%) [11]: 10%
Population Mitotic Cells (%) [11]: 36%
Population Normal (%) [11]: 94%
Population Pyknosed Nuclei (%) [11]: 12%
Population Tubulin-Different-Phenotype (%) [11]: 40%
Total Cell Count [11]: 187
Population Apoptotic (%) [12]: 51%
Population Fragmented Nuclei (%) [12]: 33%
Population Healthy Nuclei (%) [12]: 49%
Population Hoechst High Intensity Objects (%) [12]: 6%
Population Mitochondria Different-Phenotype (%) [12]: 4%
Population Mitotic Cells (%) [12]: 48%
Population Normal (%) [12]: 93%
Population Pyknosed Nuclei (%) [12]: 17%
Population Tubulin-Different-Phenotype (%) [12]: 43%
